Our source for the Retention_time, Drug metabolism and Ratio values is ChEMBL document CHEMBL3616473, “Identification and in silico prediction of metabolites of the model compound, tebufenozide by human CYP3A4 and CYP2C19” (Bioorg Med Chem, 2015).

Data set [1] is described as follows: Retention time of the compound by HPLC method. The class given is physicochemical.
The target of the next data set is Cytochrome P450 3A4 (Homo sapiens, UniProt P08684). Put plainly: Drug level in yeast cells expressing human CYP3A4 assessed as human CYP3A4-mediated compound formation by pre-incubated with 200 uM tebufenozide for 2 mins at 37 degC before NADPH addition by LC/MS method. The class given is ADME, cell-based. Particulars: recombinant enzyme. In outline: (§1)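 Microsomes with 67 nM human P450 in 100 mM phosphate buffer, pH 7.4, preincubated 2 min at 37 °C. Reaction started with NADPH (1 mM final) at 37 °C and stopped at various times with two volumes of acetonitrile and shaking. After centrifugation (7,000 G, 10 min), the acetonitrile phase was analysed by HPLC and by LC/MS (ESI positive mode, m/z 100-500).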

Another data set has as its target Cytochrome P450 2C19 (Homo sapiens, UniProt P33261). As to the kind of experiment: Drug level in yeast cells expressing human CYP2C19 assessed as human CYP2C19-mediated compound formation by pre-incubated with 200 uM tebufenozide for 2 mins at 37 degC before NADPH addition by LC/MS method. The class given is ADME, cell-based. The settings on record: recombinant enzyme. In short, it runs like this:
as §1

Data set [2] can be described thus: Selectivity index, ratio of Vmax for human CYP3A4-mediated metabolite-M1 formation to Vmax for human CYP2C19-mediated metabolite-M1 formation. Particulars: recombinant enzyme. In short, it runs like this: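 Microsomes with 67 nM human CYP3A4 or CYP2C19 in 100 mM phosphate buffer, pH 7.4, with tebufenozide (1–50, 2% acetonitrile), preincubated 2 min at 37 °C. NADPH (1 mM final) was added, and reactions were stopped with acetonitrile after 5 min (CYP3A4) or 10 min (CYP2C19). M1 was quantified by HPLC, and Km and Vmax were fitted from rate (mol/min/mol P450) against substrate concentration.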

Data set [3] in a line: Selectivity index, ratio of Km for human CYP3A4-mediated metabolite-M1 formation to Km for human CYP2C19-mediated metabolite-M1 formation. Particulars: recombinant enzyme.

Structures are written as SMILES.

Chain of Cytochrome P450 3A4 (P08684 whole entry): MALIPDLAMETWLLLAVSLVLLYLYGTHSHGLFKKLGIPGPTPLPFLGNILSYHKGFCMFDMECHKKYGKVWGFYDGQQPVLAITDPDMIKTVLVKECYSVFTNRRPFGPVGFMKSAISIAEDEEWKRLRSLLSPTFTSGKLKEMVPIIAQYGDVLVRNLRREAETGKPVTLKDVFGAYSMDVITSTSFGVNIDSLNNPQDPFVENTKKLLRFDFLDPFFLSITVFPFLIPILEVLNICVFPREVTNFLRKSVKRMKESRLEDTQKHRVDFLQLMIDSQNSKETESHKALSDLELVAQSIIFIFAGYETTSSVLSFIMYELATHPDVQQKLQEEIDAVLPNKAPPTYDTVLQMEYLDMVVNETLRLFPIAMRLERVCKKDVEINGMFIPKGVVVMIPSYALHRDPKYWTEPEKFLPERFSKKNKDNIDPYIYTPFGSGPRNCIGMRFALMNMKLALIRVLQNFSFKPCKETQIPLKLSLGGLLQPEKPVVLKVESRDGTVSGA
Chain of Cytochrome P450 2C19 (P33261 whole entry): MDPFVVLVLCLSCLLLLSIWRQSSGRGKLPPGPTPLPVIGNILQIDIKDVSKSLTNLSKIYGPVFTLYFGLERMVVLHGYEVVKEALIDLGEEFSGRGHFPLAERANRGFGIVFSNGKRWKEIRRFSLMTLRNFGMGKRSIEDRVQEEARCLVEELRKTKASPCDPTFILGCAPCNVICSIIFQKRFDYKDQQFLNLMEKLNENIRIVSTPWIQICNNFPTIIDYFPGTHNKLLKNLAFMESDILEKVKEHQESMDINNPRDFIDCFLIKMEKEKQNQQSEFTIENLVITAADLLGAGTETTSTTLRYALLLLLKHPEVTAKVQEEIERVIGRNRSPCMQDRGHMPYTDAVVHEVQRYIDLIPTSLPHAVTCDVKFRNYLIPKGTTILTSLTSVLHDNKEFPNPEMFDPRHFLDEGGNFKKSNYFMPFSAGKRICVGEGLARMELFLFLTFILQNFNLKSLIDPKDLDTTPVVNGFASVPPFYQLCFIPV

In data set [1], `Cc1cc(C)cc(C(=O)N(NC(=O)c2ccc(C(C)O)cc2)C(C)(C)C)c1` (racemic) gave a Retention_time of 9.5 min. Besides, the Drug metabolism result at Cytochrome P450 3A4 and at Cytochrome P450 2C19 was “metabolite_detected” each time.

Turning to `CC(=O)c1ccc(C(=O)NN(C(=O)c2cc(C)cc(C)c2)C(C)(C)C)cc1`, in data set [1], the Retention_time came to 12 min. Moreover, on Cytochrome P450 2C19, the Drug metabolism result was “metabolite_detected”.

`CCc1ccc(C(=O)NN(C(=O)c2cc(C)cc(C)c2)C(C)(C)CO)cc1` came in with a Retention_time in data set [1] of 14.5 min. On Cytochrome P450 3A4, the Drug metabolism result is “metabolite_detected”.

`CCc1ccc(C(=O)NN(C(=O)c2cc(C)cc(CO)c2)C(C)(C)C)cc1` showed a Retention_time in data set [1] of 10.5 min. For the same compound, the Drug metabolism result at Cytochrome P450 3A4 is “metabolite_detected”.

In the case of `CCc1ccc(C(=O)NN(C(=O)c2cc(C)cc(C)c2)C(C)(C)C)cc1` [TEBUFENOZIDE], the Ratio in data set [2] stood at 6; in data set [3], 4.

`C=Cc1ccc(C(=O)NN(C(=O)c2cc(C)cc(C)c2)C(C)(C)C)cc1` had a Retention_time in data set [1] of 15 min. The Drug metabolism result on Cytochrome P450 2C19 was “metabolite_detected”.
